Reference: paper PMC10835759 (RSC Advances, 2024)

What was measured:
[1] = target: rat intestinal isomaltase (Rattus norvegicus, UniProt P23739); test: Inhibitory effects on rat intestinal α-glucosidases: isomaltase; type: biochemical; settings: at 100 μg mL^−1 (26a: 297 μM, 26b: 271 μM, 26c and 27c: 341 μM, 28a: 326 μM, 28b: 296 μM, 28c: 380 μM)
rat intestinal sucrase = rat intestinal sucrase (Rattus norvegicus, UniProt P23739); test: Inhibitory effects on rat intestinal α-glucosidases: sucrase; type: biochemical; settings: for IC50: IC50 Sucrase, rat small intestinal brush border membrane vesicles, sucrose 74 mM, pH 6.0, 37 °C, 30 min; for inhibition (%) Sucrase: at 100 μg mL^−1 (26a: 297 μM, 26b: 271 μM, 26c and 27c: 341 μM, 28a: 326 μM, 28b: 296 μM, 28c: 380 μM)
rat α-glucosidase = test: Glycosidase inhibitory activity, enzymes from rat small intestines; type: biochemical; settings: rat small intestinal enzymes, at 100 μg mL^−1
Outline: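 Enzyme source: brush border membrane vesicles prepared from rat small intestine and suspended in 0.1 M maleate buffer, pH 6.0. Test compound in DMSO, diluted in maleate buffer to 10% DMSO (2.5% final). Substrate solutions in maleate buffer: maltose 74 mM, sucrose 74 mM, 7.4 mM for isomaltase. Mixture incubated at 37 °C for 30 min and stopped by boiling for 2 min. Glucose measured by the glucose-oxidase method.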

yeast glucosidase = settings: read-out: Ki, inhibitory activity against yeast glucosidase; cited from earlier work

Chain of rat intestinal sucrase (P23739 whole entry): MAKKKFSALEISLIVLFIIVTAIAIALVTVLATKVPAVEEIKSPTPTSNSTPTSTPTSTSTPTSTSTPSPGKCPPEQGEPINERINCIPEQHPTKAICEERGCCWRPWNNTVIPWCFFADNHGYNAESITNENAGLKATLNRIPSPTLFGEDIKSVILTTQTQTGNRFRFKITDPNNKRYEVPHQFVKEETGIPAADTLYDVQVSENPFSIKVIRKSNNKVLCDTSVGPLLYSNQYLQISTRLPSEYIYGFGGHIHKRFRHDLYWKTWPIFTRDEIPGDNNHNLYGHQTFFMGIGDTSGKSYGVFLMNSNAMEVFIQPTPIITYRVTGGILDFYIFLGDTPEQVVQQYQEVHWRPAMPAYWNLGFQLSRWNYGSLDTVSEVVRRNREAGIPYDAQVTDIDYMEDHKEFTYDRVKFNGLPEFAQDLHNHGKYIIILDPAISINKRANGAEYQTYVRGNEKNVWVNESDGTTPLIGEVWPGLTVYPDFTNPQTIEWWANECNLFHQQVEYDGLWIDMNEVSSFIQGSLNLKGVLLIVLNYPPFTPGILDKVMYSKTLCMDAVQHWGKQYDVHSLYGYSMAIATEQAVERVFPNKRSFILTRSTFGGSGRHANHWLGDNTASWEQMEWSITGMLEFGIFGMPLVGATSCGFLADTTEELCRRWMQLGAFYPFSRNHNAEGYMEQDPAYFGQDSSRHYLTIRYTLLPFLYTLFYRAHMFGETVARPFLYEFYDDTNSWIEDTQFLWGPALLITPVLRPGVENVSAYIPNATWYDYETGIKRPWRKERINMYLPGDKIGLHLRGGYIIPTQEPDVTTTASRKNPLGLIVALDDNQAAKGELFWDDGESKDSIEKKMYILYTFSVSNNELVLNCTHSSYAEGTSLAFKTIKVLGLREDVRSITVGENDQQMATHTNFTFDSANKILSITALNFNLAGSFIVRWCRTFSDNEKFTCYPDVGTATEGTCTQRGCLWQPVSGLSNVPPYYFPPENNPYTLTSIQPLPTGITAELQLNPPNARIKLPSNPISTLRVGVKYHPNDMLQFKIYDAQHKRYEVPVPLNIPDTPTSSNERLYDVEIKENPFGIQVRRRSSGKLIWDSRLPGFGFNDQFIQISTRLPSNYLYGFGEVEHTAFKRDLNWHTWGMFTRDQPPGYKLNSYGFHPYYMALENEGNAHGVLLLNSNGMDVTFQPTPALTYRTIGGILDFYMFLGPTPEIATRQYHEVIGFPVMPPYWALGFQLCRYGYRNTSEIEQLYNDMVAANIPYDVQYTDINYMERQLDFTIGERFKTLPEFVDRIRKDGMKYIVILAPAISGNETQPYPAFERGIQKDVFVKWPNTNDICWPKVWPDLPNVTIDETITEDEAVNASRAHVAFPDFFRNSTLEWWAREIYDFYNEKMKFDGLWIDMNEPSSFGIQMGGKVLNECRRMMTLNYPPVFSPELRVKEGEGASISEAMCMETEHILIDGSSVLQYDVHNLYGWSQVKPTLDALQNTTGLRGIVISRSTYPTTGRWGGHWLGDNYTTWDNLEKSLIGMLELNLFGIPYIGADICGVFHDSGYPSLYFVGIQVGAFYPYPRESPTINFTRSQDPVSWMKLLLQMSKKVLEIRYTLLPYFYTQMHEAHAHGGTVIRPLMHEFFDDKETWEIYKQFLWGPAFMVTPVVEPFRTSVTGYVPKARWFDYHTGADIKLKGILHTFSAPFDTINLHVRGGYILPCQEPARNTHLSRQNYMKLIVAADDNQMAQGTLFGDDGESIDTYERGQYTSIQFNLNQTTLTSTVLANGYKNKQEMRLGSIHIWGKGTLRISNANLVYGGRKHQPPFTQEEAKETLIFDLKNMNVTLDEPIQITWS
Chain of rat intestinal isomaltase (P23739 whole entry): as above

SMILES | inhibition (%) Isomaltase [1] [%] | IC50 (rat intestinal sucrase) [µM] | inhibition (%) Sucrase (rat intestinal sucrase) [%] | inhibitory activity against maltase, sucrase and isomaltase (in words) (rat α-glucosidase) | Ki (yeast glucosidase) [µM]
OCC[S+](C[C@@H](O)[C@@H](O)CO)C(CO)CO.[Cl-] (single isomer, unassigned) [Compound 26c] | 5.9 | > 341 | 3.2 | hardly inhibited | 
OCC[S+](C[C@@H](O)CO)C[C@@H](O)[C@@H](O)CO.[Cl-] (stereo partly drawn) [Compound 27c, [(S)-2,3-Dihydroxypropyl] (2-hydroxyethyl) ((2S,3S)-2,3,4-trihydroxybutyl) sulfonium chloride] | −2.3 | > 341 | 4.4 | negligible | 
OCC[S+](CCO)C[C@@H](O)[C@@H](O)CO.[Cl-] [Compound 28c, Di(2-hydroxyethyl) [(2S,3S)-2,3,4-trihydroxybutyl] sulfonium chloride] | −0.9 | > 380 | 2.6 | lost considerable activity | 
[O-][C@@H](CO)[C@H](O)C[S@+]1C[C@@H](O)[C@H](O)[C@H]1CO [Neosalacinol (4), neosalacinol, reference compound] |  | 1.4 |  | effectively inhibited | 
O=S(=O)([O-])O[C@@H](CO)[C@H](O)C[S@+]1C[C@@H](O)[C@H](O)[C@H]1CO [Salacinol (1), salacinol, reference compound] |  |  |  | effectively inhibited | 14
